High-throughput results as filed in PubChem.
The list is not random: actives were taken first. Their share in the collection is about 4.5%.
CHO parental Ca = counter-screen: ATP calcium response change in parental CHO cells; 330,000 tested, 0.63% active; parental CHO-K1, ATP-induced calcium, Fluo-8 fluorescence; inhibition, % at 5.6 µM;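 active = inhibition above that plate's mean sample inhibition plus 3 SD, cut at about 26% in these data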;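 also: 0% = ATP-challenged DMSO wells and 100% = DMSO wells without ATP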
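Measured by: calcium-sensitive Fluo-8 fluorescence / Test system: CHO parental line / Controls: ATP-challenged DMSO wells low, unchallenged DMSO wells high / Measure: % inhibition / Compound: single nominal dose of 5.6 µM per compound / Replicates: single well per compound, no replicates / Reagent: ATP as calcium-mobilizing challenge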
GPR7 antag = blocks human GPR7 receptor signaling. P48145. GPR7-expressing cells, fluorescence antagonist assay. inhibition, % at 4.4 µM. 290,000 tested, 1.1% active; in the data active = inhibition above about 16%, passing the limit was not always enough;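 also: cells stimulated with the agonist NPW; 0% = agonist with vehicle and 100% = vehicle without agonist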
TAAR1 ag = human TAAR1 agonism; CHO RD-HGA16 TAAR1, Fluo-8 calcium fluorescence; vehicle wells 0%, saturating PEA agonist 100%; activation, % at 3 µM; 360,000 tested, 0.99% active; AID 624467;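 active = activation above the mean activation of all test compounds in the run plus 3 SD, cut at about 38% in these data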
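System: CHO-derived RD-HGA16 cells with stable Gα16 and human TAAR1 / Times: 17-24 h plating, Fluo-8 75 min 37 °C, 30 min RT / Technique: calcium-sensitive Fluo-8 signal, excitation 470-495, emission 515-575 nm / Measure: % activation relative to PEA EC100 response / Benchmarks: DMSO and PEA EC100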
TAAR1 antagonist = human TAAR1 antagonism. CHO RD-HGA16 TAAR1, Fluo-8 calcium fluorescence, antagonist. AID 624466. 360,000 tested, 1.5% active. inhibition, % at 3 µM. Q96RJ0;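 active = inhibition above a per-plate cutoff, the mean inhibition of test compounds on that plate plus 3 SD, cut at about 49% in these data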;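 also: 0% = DMSO plus EC80 beta-PEA response and 100% = DMSO alone without agonist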
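Material: RD-HGA16 CHO cells with stable hTAAR1 and Gα16; Dosing: single nominal final test compound concentration of 3 µM; Schedule: seeding 17-24 h prior, 75-min 37 °C, 30-min RT dye loading; Detection: kinetic Fluo-8 calcium fluorescence measurement; Measure: % inhibition from peak post-agonist over basal fluorescence ratio; Benchmarks: vehicle and agonist controls.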
OX1R antag-1 = blocks the human orexin 1 receptor; O43613; CHO/OX1R cells, Fluo-8 calcium fluorescence, orexin A; inhibition, % at 5 µM; 330,000 tested, 0.43% active;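 active = inhibition above its plate's threshold, mean inhibition of all tested compounds on the plate plus 3 SD, cut at about 37% in these data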;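 also: 0% = orexin A challenge wells and 100% = SB-334867-A antagonist wells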
Target sequence (O43613 whole entry, looked up): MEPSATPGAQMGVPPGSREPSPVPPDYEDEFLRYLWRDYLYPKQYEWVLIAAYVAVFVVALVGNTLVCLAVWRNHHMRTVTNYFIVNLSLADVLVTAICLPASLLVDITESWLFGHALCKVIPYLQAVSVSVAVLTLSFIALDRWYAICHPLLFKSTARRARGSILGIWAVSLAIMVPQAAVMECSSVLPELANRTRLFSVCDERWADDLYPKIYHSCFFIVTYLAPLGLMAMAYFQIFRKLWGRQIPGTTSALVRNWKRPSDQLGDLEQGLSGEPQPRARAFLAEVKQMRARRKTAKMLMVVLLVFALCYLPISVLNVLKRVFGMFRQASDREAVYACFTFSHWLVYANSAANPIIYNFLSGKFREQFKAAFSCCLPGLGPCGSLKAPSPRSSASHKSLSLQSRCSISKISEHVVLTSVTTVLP
OX1R antag-2 = blocks the human orexin 1 receptor; O43613; OX1R-expressing cells, FRET antagonist read-out; inhibition, % at 6.6 µM; 330,000 tested, 1.8% active; AID 485270; in the data active = inhibition mostly above about 38%, no sharp cut-off; inactive = mostly below about 40%;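 also: 0% = agonist challenge alone and 100% = reference antagonist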
* hit, by the source's call; . = no result shown.

SMILES	CHO parental Ca	GPR7 antag	TAAR1 ag	TAAR1 antagonist	OX1R antag-1	OX1R antag-2
O=C(COC(=O)c1ccccc1C(=O)c1ccccc1)Nc1ccc(SC(F)F)cc1	-15	-13	2	19	-4	11
Cc1nc(SCc2nc3ccc(C(=O)c4ccccc4)cc3[nH]2)c2oc3ccccc3c2n1	-18	.	10	25	27	31
O=C(NC1CCCCC1)c1ccc(Br)o1	-12	-16	1	10	-15	17
CCOC(=O)CNC(=O)C1(/C=C/c2ccccc2)CC(=O)N1c1ccc(C)cc1 (stereo unspecified)	-11	3	2	1	-23	-1
Cc1nnc(Sc2cc(NCCCO)c([N+](=O)[O-])c3nonc23)s1	.	16	1	7	.	.
COc1ccc(OC)c(S(=O)(=O)Oc2ccc(N)c3ccccc23)c1	-3	.	1	-22	-13	43*
CCCCNc1c(-c2ccc(-c3ccc(C(C)=O)cc3)c(OC)c2)nc2cc(C)ccn12	15	.	3	56*	24	23
CC(C)c1ccc(NC(=O)CSc2nc3ccccc3nc2N2CCCC2)cc1	-16	-16	0	-27	-30	5
COc1ccccc1NC(=O)c1ccccc1S(=O)(=O)c1ccccc1[N+](=O)[O-]	-14	-7	3	-5	-9	58*
CCC(=O)Nc1ccc(C(=O)Cn2ncc(Cl)c(Cl)c2=O)cc1	-6	6	-2	11	-3	41
Cc1cc(NC(=O)CN2C(=O)NC(c3ccccc3)(c3ccc(C)c(C)c3)C2=O)no1 (stereo unspecified)	-19	.	4	-7	-7	7
Fc1cnc(Cl)nc1NC1CCCCC1	-2	-4	4	-2	-1	0
O=S(=O)(Nc1cccnc1)c1ccccc1	-6	-1	13	-15	-11	11
Cc1cc(C(=O)COC(=O)c2cc(Cl)c(O)c(Cl)c2)c(C)n1C	-5	.	-1	-10	-34	5
COc1cc2sc3ccc(C#Cc4ccccn4)cc3c(=O)c2cc1OC	-20	.	9	24	-12	41
O=C(Nc1nc2c(s1)COc1ccccc1-2)c1cccs1	-15	3	10	26	-23	56*
O=C(O)c1ccccc1N1C(=O)c2cccc3cccc(c23)C1=O	-3	-5	2	-5	-13	66*
COc1ccc(-c2cc(C(=O)OCC(=O)N(C)C)c3ccccc3n2)cc1	-9	18*	9	20	-30	43
COc1ccccc1NS(=O)(=O)c1cc(NC(=O)c2ccc3ccccc3n2)ccc1Cl	-9	-1	0	-1	-7	15
CCOC(=O)c1c(C)[nH]c(C(=O)CN(C)CC(=O)Nc2ccccc2Cl)c1C	-29	.	1	12	-11	7
O=C(NCCCN1CCCC1=O)c1cccc(S(=O)(=O)N2CCN(c3ccccc3)CC2)c1	-3	-7	1	-16	-2	7
CN(C)S(=O)(=O)c1ccc(/C(O)=C2/C(=O)C(=O)N(CCCN3CCOCC3)C2c2ccncc2)cc1 (stereo unspecified)	8	.	-1	-16	-3	73*
COc1ccc(N2CCN(C(=O)C3CCCN(S(=O)(=O)c4cccc5cccnc45)C3)CC2)cc1 (stereo unspecified)	-5	-1	1	13	-20	5
COc1ccc(-c2cc(C(=O)OC3CCOC3=O)c3ccccc3n2)cc1 (stereo unspecified)	-12	2	5	53*	9	53*
O=C(C1CCCN(S(=O)(=O)c2cccc3nsnc23)C1)N1CC=C(c2ccccc2)CC1 (stereo unspecified)	21	4	10	50*	-14	34
SMILES	CHO parental Ca	GPR7 antag	TAAR1 ag	TAAR1 antagonist	OX1R antag-1	OX1R antag-2
O=C(Nc1cccc(-c2nc3ccccc3s2)c1)C1=COCCO1	-25	-5	3	7	1	75*
COc1ccc(-n2c(C)cc(/C=N/Nc3nc(N4CCOCC4)nc(N4CCOCC4)n3)c2C)cc1	-20	-11	14	50*	-19	12
O=C(/C=C/c1ccccc1)NCc1cccnc1	-18	0	2	4	-22	6
CSc1nc(C)cc(OCCNS(=O)(=O)c2ccc(C)cc2)n1	-20	5	8	3	13	39*
CN(c1ccccc1)S(=O)(=O)c1ccc(Cl)c(C(=O)OCC(=O)c2c(N)n(C)c(=O)n(C)c2=O)c1	.	.	12	61*	.	.
O=c1c2ccccc2sn1-c1cc(S(=O)(=O)N2CCOCC2)ccc1N1CCCC1	-19	-2	37	-6	-31	5
COC(=O)c1cc2c(c3c4cc(F)ccc4n(S(=O)(=O)c4cccc(C)c4)c13)C(=O)N(c1ccc(OC)cc1)C2	.	.	-1	-33	.	.
COC(=O)c1ccccc1NC(=O)c1ccc2c(c1)OCCCO2	-16	-13	-3	3	-5	59*
C=CCN1C(=O)C2(NNc3ccccc3O2)c2ccccc21 (stereo unspecified)	32*	2	1	6	30	7
CCNC(=O)C1(C)CCN(C(=O)c2c(F)ccc(C)c2F)C1 (stereo unspecified)	.	.	0	-9	.	.
COc1cccc(Nc2nnc(SCc3cc([N+](=O)[O-])cc4c3OCOC4)s2)c1	5	-1	3	34	-17	68*
O=c1c2ccccc2sn1-c1cc(S(=O)(=O)N2CCOCC2)ccc1N1CCOCC1	-8	-7	87*	36	-13	7
Clc1ccsc1-c1csc(-c2cccnc2)n1	-18	-5	2	5	17	71*
Cc1cc(Cl)ccc1NC(=S)NCCC(c1ccccc1)c1ccccc1	37*	-15	9	36	45*	52
NC(=O)c1ccsc1NC(=O)COC(=O)c1ccc(Cl)c(N)c1	-21	.	14	53*	-3	28
CCOC(=O)c1cnc(-n2nc(C)cc2C)nc1NC1CCCC1	43*	12	14	28	59*	14
CC1Cc2nc(SCC(=O)N3CCN(c4ccccc4)CC3)n(CCc3ccccc3)c(=O)c2S1 (stereo unspecified)	-9	10	1	52*	-22	14
Cc1sc2ncnc(NCC(C)(C)N3CCOCC3)c2c1C	32	-8	6	9	31	82*
O=C(CC(c1ccccc1)c1ccccc1)Nc1ccc(O)cc1	-13	-18	2	-1	-14	13
CC1=Nc2ccccc2/C1=C/c1nc(-c2ccc(C)s2)oc1O	43*	14	38*	54*	68*	16
Cc1ccc(OCC(=O)NNC(=S)NC(=O)C2CCCCC2)c(C)c1	-10	-6	.	.	-28	9
